From ChEMBL document CHEMBL5715941, “AZD1152, a selective inhibitor of Aurora B kinase, inhibits human tumor xenograft growth by inducing apoptosis” (Clin Cancer Res, 2007)
Calls of active or inactive are those of the source.

What was measured:
[1] = tested on: SW-620; experiment: Antitumor activity against human SW620 cells xenografted in Swiss nude mouse assessed as accumulation in proportion of 2N DNA content at 70 mg/kg/day, sc over 48 hrs by flow cytometry analysis relative to control; assay type: functional
Procedure, shortened: (§1)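 Male nude mice with palpable s.c. SW620 tumors (n = 4/group) received AZD1152 (0.5-150 mg/kg/d) or vehicle by constant 48-h s.c. mini-pump infusion. Tumors were then excised, fixed and disaggregated. Flow cytometry with propidium iodide gave DNA content (2N, 4N, >4N), and rabbit anti-PhH3 with fluorescein anti-rabbit IgG gave PhH3-positive cells (%).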

[2] = tested on: SW-620; experiment: Antitumor activity against human SW620 cells xenografted in Swiss nude mouse assessed as accumulation in proportion of 4N DNA content at 70 mg/kg/day, sc over 48 hrs by flow cytometry analysis relative to control; assay type: functional; procedure, shortened: as §1
[3] = tested on: SW-620; experiment: Antitumor activity against human SW620 cells xenografted in Swiss nude mouse assessed as increase in large multinucleated cells at 70 mg/kg/day, sc over 48 hrs by H&E staining method; assay type: functional, organism-based
Procedure, shortened: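 Male nude mice bearing SW620 tumors (n = 4/group) had 48-h s.c. mini-pump infusion of AZD1152 (70 mg/kg/d) or vehicle. Excised tumor sections were stained with H&E, or immunostained for PhH3 Ser10 with rabbit polyclonal antibody, HRP-polymer detection and hematoxylin counterstain.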

[4] = tested on: SW-620; experiment: Antitumor activity against human SW620 cells xenografted in immunodeficient Swiss athymic mouse assessed as maximum inhibition of tumor volume at 150 mg/kg/day, sc for 48 hrs on days 7 to 9 and measured on day 23 relative to control; assay type: functional; details: SW-620, 408 h, time 17 day
Procedure, shortened: (§2)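 Male Swiss athymic nude mice, 8-12 wk; tumor cells (1×10^6-1×10^7, 50:50 Matrigel) implanted s.c. on flank. Randomized (n = 8-11) at 0.2-0.5 cm3. AZD1152 in Tris buffer pH 9, or vehicle (0.3 mol/L Tris), by 48-h s.c. osmotic mini-pump infusion (two 24-h pumps in sequence). Caliper volumes up to 3×/week; growth inhibition from change in control vs treated volume; one-tailed t test.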

[5] = tested on: SW-620; experiment: Antitumor activity against human SW620 cells xenografted in immunodeficient Swiss athymic mouse assessed as inhibition of tumor volume at 25 mg/kg/day, sc for 48 hrs on days 7 to 9 and measured on day 23 relative to control; assay type: functional; details: SW-620, 408 h, time 17 day; procedure, shortened: as §2
[6] = tested on: SW-620; experiment: Antitumor activity against human SW620 cells xenografted in immunodeficient Swiss athymic mouse assessed as maximum inhibition of tumor volume at 25 mg/kg/day, ip for 4 days on days 6 to 9 and measured on day 13 relative to control; assay type: functional; details: SW-620, 192 h, time 8 day
Procedure, shortened: (§3)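 Male Swiss nude mice bearing s.c. flank SW620 xenografts (cells in Matrigel), randomized (n = 8-11) at 0.2-0.3 cm3. AZD1152 in Tris buffer pH 9, or vehicle, given as a once-daily i.v. or i.p. bolus. Caliper volumes up to 3×/week; inhibition from change in control vs treated volume; one-tailed t test.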

[7] = tested on: SW-620; experiment: Antitumor activity against human SW620 cells xenografted in immunodeficient Swiss athymic mouse assessed as inhibition of tumor volume at 25 mg/kg/day, ip for 4 days on days 6 to 9 and measured on day 24 relative to control; assay type: functional; details: SW-620, 456 h, time 19 day; procedure, shortened: as §3
[8] = tested on: SW-620; experiment: Antitumor activity against human SW620 cells xenografted in immunodeficient Swiss athymic mouse assessed as maximum inhibition of tumor volume at 25 mg/kg/day, iv for 3 days on days 6 to 8 and measured on day 13 relative to control; assay type: functional; details: SW-620, 192 h, time 8 day; procedure, shortened: as §3
[9] = tested on: SW-620; experiment: Antitumor activity against human SW620 cells xenografted in immunodeficient Swiss athymic mouse assessed as inhibition of tumor volume at 25 mg/kg/day, iv for 3 days on days 6 to 8 and measured on day 24 relative to control; assay type: functional; details: SW-620, 456 h, time 19 day; procedure, shortened: as §3
[10] = tested on: COLO 205; experiment: Antitumor activity against human COLO 205 cells xenografted in immunodeficient Swiss athymic mouse assessed as inhibition of tumor volume at 150 mg/kg/day, sc for 48 hrs on days 5 to 7 and measured on day 21 relative to control; assay type: functional; details: COLO 205, 408 h, time 17 day; procedure, shortened: as §2
[11] = tested on: A549; experiment: Antitumor activity against human A549 cells xenografted in immunodeficient Swiss athymic mouse assessed as maximum inhibition of tumor volume at 150 mg/kg/day, sc for 48 hrs on days 13 to 15 and measured on day 26 relative to control; assay type: functional; details: A549, 336 h, time 14 day; procedure, shortened: as §2
[12] = tested on: Calu-6; experiment: Antitumor activity against human Calu-6 cells xenografted in immunodeficient Swiss athymic mouse assessed as maximum inhibition of tumor volume at 150 mg/kg/day, sc for 48 hrs on days 20 to 22 and measured on day 29 relative to control; assay type: functional; details: Calu-6, 240 h, time 10 day; procedure, shortened: as §2
[13] = tested on: HL-60; experiment: Antitumor activity against human HL-60 cells xenografted in immunodeficient Swiss athymic mouse assessed as maximum inhibition of tumor volume at 150 mg/kg/day, sc for 48 hrs on days 16 to 18 and measured on day 18 relative to control; assay type: functional; details: HL-60, 72 h, time 3 day; procedure, shortened: as §2
[14] = tested on: HL-60; experiment: Antitumor activity against human HL-60 cells xenografted in immunodeficient Swiss athymic mouse assessed as inhibition of tumor volume at 150 mg/kg/day, sc for 48 hrs on days 16 to 18 and measured on day 35 relative to control; assay type: functional; details: HL-60, 480 h, time 20 day; procedure, shortened: as §2
[15] = tested on: SW-620; experiment: Antitumor activity against human SW620 cells xenografted in nude athymic rat assessed as proportion of polyploid DNA content in tumor cells at 25 mg/kg/day, iv for 1 to 5 consecutive days by flow cytometry analysis relative to control; assay type: functional; details: time 1-5 day
Procedure, shortened: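 Nude rats with SW620 xenografts (0.5-1 cm3) were given vehicle or AZD1152 at 25 mg/kg/d as an i.v. bolus once daily on days 1-4. Subgroups (n = 3) were killed on days 0, 5, 9, 12, 16 and 19. Disaggregated tumors were analyzed by flow cytometry for PhH3 (% of control) and for 4N and >4N DNA (fold over control).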

[16] = tested on: SW-620; experiment: Antitumor activity against human SW620 cells xenografted in nude athymic rat assessed as high degree of pleomorphism at 25 mg/kg/day, iv for 4 consecutive days and measured on 5 day by H&E staining based immunohistochemistry analysis; assay type: functional, organism-based
Procedure, shortened: (§4)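 Nude rats bearing SW620 tumors were dosed i.v. with AZD1152 at 25 mg/kg/d or with vehicle on days 1-4. Subgroups (n = 3) were killed at set days. Tumor and bone marrow sections were H&E-stained and examined histologically.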

[17] = tested on: SW-620; experiment: Antitumor activity against human SW620 cells xenografted in nude athymic rat assessed as larger multinucleated tumor cells at 25 mg/kg/day, iv for 4 consecutive days and measured on 9 day by H&E staining based immunohistochemistry analysis; assay type: functional, organism-based; procedure, shortened: as §4
[18] = tested on: SW-620; experiment: Antitumor activity against human SW620 cells xenografted in nude athymic rat assessed as increase in cleaved caspase-3 at 25 mg/kg/day, iv for 4 consecutive days and measured on 9 day by H&E staining based immunohistochemistry analysis; assay type: functional, organism-based
Procedure, shortened: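 Nude rats bearing SW620 tumors received i.v. AZD1152 at 25 mg/kg/d or vehicle on days 1-4 (n = 3 per time point). Tumor sections were immunostained for cleaved caspase-3 (HRP polymer). The percentage area of brown staining per field was quantified by color-threshold image analysis over six fields per section at ×20.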

For `CCN(CCCOc1ccc2c(Nc3cc(CC(=O)Nc4cccc(F)c4)[nH]n3)ncnc2c1)CCOP(=O)(O)O` [BARASERTIB], the Activity [1] was 35%, the Activity [2] was 56% and the Activity [3] was “Active”. For the same compound, the inhibition in vivo at 150 mg/kg/day [4] was 87%, the inhibition in vivo at 25 mg/kg/day [5] was 49% and the inhibition in vivo at 25 mg/kg/day [6] was 65%. The inhibition in vivo at 25 mg/kg/day [7] was 54%, the inhibition in vivo at 25 mg/kg/day [8] was 91% and the inhibition in vivo at 25 mg/kg/day [9] was 47%. The inhibition in vivo at 150 mg/kg/day [10] was 94%, the inhibition in vivo at 150 mg/kg/day [11] was 79% and the inhibition in vivo at 150 mg/kg/day [12] was 67%. The inhibition in vivo at 150 mg/kg/day [13] was > 100%, the inhibition in vivo at 150 mg/kg/day [14] was > 100% and the Activity [15] was 67%. The Activity [16] was “Active”, the Activity [17] was “Active” and the Activity [18] was “Active”.
